Assay results from different studies.
Target: Uncharacterized serine/threonine-protein kinase SBK3 (SBK3, Homo sapiens, UniProt P0C264)
Sequence (P0C264 1-359, as in one of the studies): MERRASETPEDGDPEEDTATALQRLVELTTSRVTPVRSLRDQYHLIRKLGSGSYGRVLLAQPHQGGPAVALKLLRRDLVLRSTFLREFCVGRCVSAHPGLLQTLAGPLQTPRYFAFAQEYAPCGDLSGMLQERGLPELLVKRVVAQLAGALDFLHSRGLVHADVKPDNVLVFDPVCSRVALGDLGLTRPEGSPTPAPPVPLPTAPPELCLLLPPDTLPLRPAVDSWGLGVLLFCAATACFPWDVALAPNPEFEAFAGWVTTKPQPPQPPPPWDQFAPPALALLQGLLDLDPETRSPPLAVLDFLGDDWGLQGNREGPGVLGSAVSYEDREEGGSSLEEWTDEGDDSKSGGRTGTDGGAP

`O=C(NCCCN1CCOCC1)c1ccc(Nc2nccc(-c3cc4ccccc4s3)n2)cc1` has a remaining binding of 91% (binding; competition with immobilised ligand; 1 µM).
The remaining binding of `CN(C)C(=O)Cn1cc(-c2nc([C@@](C)(c3ccc(-c4cnc(N)nc4)cc3)C3CC3)no2)cn1` is reported as 71% (cell-free assay; competition with immobilised ligand; 1 µM).
The remaining binding of `O=C(c1ccc(Nc2ncc(Cl)c(-c3ccc(Cl)s3)n2)cc1)N1CCC(N2CCCC2)CC1` is reported as 62% (binding; competition with immobilised ligand; 1 µM).
For `c1cncc(-c2cccc(Nc3nccc(NC4CCCCC4)n3)c2)c1`, the remaining binding was 33% (binding; competition with immobilised ligand; 10 µM).
`Cc1nc(Cc2cccc(C(F)(F)F)c2)sc1-c1ccc(C(N)=O)nc1` has a remaining binding of 100% (cell-free assay; competition with immobilised ligand; 1 µM).
The remaining binding of `COc1ncc2cc3ccccc3nc2c1C#N` is reported as 100% (cell-free assay; competition with immobilised ligand; 5 µM).
With `N[C@@H]1CCN(c2nccc(-c3cnn4ncccc34)n2)C1` the remaining binding was 100% (binding; 1 µM).
With `CCN1CCN(Cc2ccc(C(=O)Nc3ccc(C)c(Oc4ccc5c(c4)CC(=O)N5)c3)cc2C(F)(F)F)CC1` the remaining binding was 100% (binding; competition with immobilised ligand; 1 µM).
`CC(=O)C1=C(C)N(c2cccc(C(F)(F)F)c2)C(=O)N[C@@H]1c1ccc(C#N)nc1` gave a remaining binding of 100% (cell-free assay; competition with immobilised ligand; 1 µM).
`Cc1cnc(Nc2ccc(C(=O)N3CCC(N4CCCC4)CC3)cc2)nc1-c1cc2ccccc2s1` gave a remaining binding of 46% (binding; competition with immobilised ligand; 1 µM).
For `O=C(Nc1c[nH]nc1C(=O)NC1CCNCC1)c1cc(F)cc(F)c1`, the remaining binding was 100% (binding; competition with immobilised ligand; 1 µM).
`CNC(=O)[C@@H]1CC[C@@H](n2c(-c3ccc4cnccc4c3)nc3ccc(C(=O)NCc4cccc(C(N)=O)c4)cc32)C1` gave a remaining binding of 87% (binding; competition with immobilised ligand; 1 µM).
For `CN(C)c1nccc(-c2cnn3ncccc23)n1`, the remaining binding was 100% (binding; 1 µM).
The remaining binding of `Cn1nc(C(=O)NCc2ccc(C(=O)O)cc2)cc1-c1ccc2[nH]ccc2c1` is reported as 79% (cell-free assay; competition with immobilised ligand; 0.1 µM).
For `F[C@@H]1CCN(c2nccc(-c3cnn4ncccc34)n2)C1`, the remaining binding was 100% (binding; 1 µM).
The remaining binding of `CS(=O)(=O)c1cc(C2(NC(=O)c3cncc4c3cnn4-c3ccc(F)cc3)CC2)ccn1` is reported as 100% (cell-free assay; competition with immobilised ligand; 1 µM).
The remaining binding of `c1cnn2ncc(-c3ccnc(N4CCC45COC5)n3)c2c1` is reported as 71% (binding; 1 µM).
For `FC(F)(F)Oc1cccc(-c2cnc3ccc(-c4ccncc4)nn23)c1`, the remaining binding was 100% (binding; competition with immobilised ligand; 5 µM).
`CC1CCCN1c1nccc(-c2cnn3ncccc23)n1` (centres unmarked) has a remaining binding of 100% (binding; 1 µM).
The remaining binding of `O=C(N[C@H]1CCCCC/C=C\C2C[C@@]2(C(=O)O)NC(=O)[C@@H]2C[C@@H](Oc3ccncc3)CN2C1=O)OC1CCCC1` (some centres unmarked) is reported as 79% (binding; competition with immobilised ligand; 1 µM).
